Platelet DG rel – modulates dense granule release in human platelets; hit rate 0.22% among 300,000; human platelet-rich plasma, SFLLRN dense granule ATP release, luminescence; inhibition, %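 (compounds screened at 7.5 µM in platelet-rich plasma)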;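 active = mean replicate score, as percent of positive control, at or above 50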
SENP6 inh – inhibitors of human SENP6 protease. Q9GZR1. Recombinant SENP6 catalytic domain, aminoluciferin luminescence. inhibition, % at 10 µM. hit rate 1.8% among 330,000;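 active = inhibition above about 50% at the single tested dose, limit read from the data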;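 note: plate controls were DMSO wells with enzyme for no effect and DMSO wells lacking enzyme for full effect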
SENP8 block-1 – blocks the human protease SENP8 | Q96LD8 | purified SENP8, Z-RLRGG-aminoluciferin cleavage, luminescence | inhibition, % at 10 µM | hit rate 1.2% among 330,000 | AID 2540; in the data active = inhibition above about 50%
Target sequence (Q96LD8 whole entry, looked up): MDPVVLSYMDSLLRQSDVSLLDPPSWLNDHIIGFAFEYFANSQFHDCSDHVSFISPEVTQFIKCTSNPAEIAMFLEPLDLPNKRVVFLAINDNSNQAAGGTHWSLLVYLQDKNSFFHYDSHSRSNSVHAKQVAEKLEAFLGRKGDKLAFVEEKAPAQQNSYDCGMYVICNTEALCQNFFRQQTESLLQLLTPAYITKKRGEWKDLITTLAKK
SENP1 inh – inhibitors of human SENP1 SUMO protease catalytic domain; recombinant SENP1 catalytic domain, CyPet-SUMO1-YPet FRET cleavage; inhibition, % at 10 µM; hit rate 0.21% among 360,000; AID 624204;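 active = inhibition at least 30% at 10 µM, raw YFP signal under a set limit, fluorescence ratio 0.5 to 1.5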;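 note: 0% = enzyme with DMSO and 100% = no enzyme wells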
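Compound: 10 µM single point, 0.5% DMSO; Test system: hSENP1 catalytic domain, recombinant; Timing: 50 min reaction at room temperature; Technique: FRET, CFP and YFP emission; Control set: no-enzyme wells low, DMSO-plus-enzyme wells high control.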
SENP7 block – SENP7 protease inhibition. inhibition, % at 5 µM. AID 434973. recombinant SENP7, Z-RLRGG-aminoluciferin luminescence, 40 min. hit rate 1.5% among 330,000;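 active = inhibition above about 50% at the single test dose, limit read from the data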;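 note: plate controls were DMSO with enzyme for no effect and no enzyme buffer wells for full effect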
SENP8 block-2 – inhibitors of human SENP8 protease. hit rate 0.64% among 360,000. Q96LD8. inhibition, % at 20 µM. recombinant SENP8, Nedd8 substrate fluorescence; in the data active = inhibition mostly above about 40%, no sharp cut-off; inactive = mostly below about 27%
SENP8 conf – human SENP8 inhibition, confirmed; AID 488912; Recombinant SENP8, Z-RLRGG-aminoluciferin luminescence, 60 min; inhibition, % at 12.5 µM; shares compounds with SENP7 block; hit rate 40% among 6,200;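 active = mean inhibition across replicates above about 50%, limit read from the data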
SENP6 conf – human SENP6 inhibition, confirmed | shares compounds with SENP7 block | recombinant SENP6, Z-RLRGG-aminoluciferin luminescence | inhibition, % at 12.5 µM | hit rate 58% among 6,200
SENP7 conf – human SENP7 inhibition, confirmed; shares compounds with SENP7 block; recombinant SENP7, Z-RLRGG-aminoluciferin luminescence, 40 min; inhibition, % at 12.5 µM; hit rate 69% among 6,200; AID 488917
Casp3 select – selectivity test for SENP inhibitors: human caspase-3 inhibition. purified caspase-3, Z-DEVD-aminoluciferin luminescence, 60 min. AID 488918. inhibition, % at 12.5 µM. shares compounds with SENP7 block. hit rate 60% among 6,200;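 active = mean inhibition above about 50%, limit read from the data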;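 note: plate controls were enzyme with DMSO for no effect and wells without caspase-3 for full effect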
Target sequence (P42574 28-227 limits assumed): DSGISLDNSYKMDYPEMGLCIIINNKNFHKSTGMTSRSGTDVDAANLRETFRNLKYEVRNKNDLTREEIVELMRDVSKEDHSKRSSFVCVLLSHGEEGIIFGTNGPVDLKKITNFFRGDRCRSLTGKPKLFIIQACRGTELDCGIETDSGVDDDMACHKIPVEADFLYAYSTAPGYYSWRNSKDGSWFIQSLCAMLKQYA
Luc interf – counter-screen for SENP inhibitors: luminescence interference; shares compounds with SENP7 block; Pre-incubated SENP8/Z-RLRGG-aminoluciferin, luciferase luminescence interference; inhibition, % at 12.5 µM; hit rate 39% among 6,200; AID 488919;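 active = mean inhibition above about 50% when retested at one dose, limit read from the data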;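 note: plate controls were DMSO wells with completed reaction for no effect and substrate without enzyme for full effect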
* marks the source's active call; other numbers are inactive results; i = inactive; x = no result shown. Only some compounds are listed: those with a hit (about 2.6% of all), similar ones and a draw of the others.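 Rule for the calls, unless noted: active = mean inhibition above about 50% in the one-dose retest (limit read from the data); inactive = the rest.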

SMILES	Platelet DG rel	SENP6 inh	SENP8 block-1	SENP1 inh	SENP7 block	SENP8 block-2	SENP8 conf	SENP6 conf	SENP7 conf	Casp3 select	Luc interf
S=C(Nc1ccc(-c2nc3ccccc3[nH]2)cc1)Nc1cccnc1	-2	65*	23	-4	41	-304	17	9	34	45	23
CSc1ccc(-c2cc(=O)c3ccccc3o2)cc1	15	59*	57*	-20	-12	-280	66*	63*	84*	51*	38
CC(=O)OCCCNc1cc(Sc2ccc(C)cc2)c2nonc2c1[N+](=O)[O-]	14	-2	-4	-19	-4	12	x	x	x	x	x
COC(=O)CCC(C)C1CCC2C3C(OC(C)=O)CC4CC(O)CCC4(C)C3CC(O)C12C (stereo not drawn)	x	x	x	-1	x	6	x	x	x	x	x
COc1ccc(C(=O)COC(=O)c2cccs2)cc1	x	94*	92*	2	100*	10	94*	95*	102*	96*	93*
Cc1cccc(-c2noc(C3CCCCC3)n2)c1	1	63*	21	1	50	15	11	26	75*	22	10
Cc1cc(C)n(C(C)CNS(=O)(=O)c2ccccc2)n1 (stereo not drawn)	-1	14	5	1	7	3	x	x	x	x	x
O=C(O)c1ccc(Cl)cc1NC(=O)C1CCN(S(=O)(=O)c2cccs2)CC1	x	x	x	0	x	-10	x	x	x	x	x
CC(C)(C)c1ccc(C(=O)NCCOc2ccccc2F)cc1	4	74*	59*	1	72*	14	5	69*	90*	52*	47
CC(C)N=C(NS(=O)(=O)NC(=O)c1ccccc1)c1ccccc1	2	-17	4	-2	1	10	x	x	x	x	x
O=C(c1ccccc1)N1CCN(C(=O)c2cccnc2)CC1	3	2	9	1	-4	8	x	x	x	x	x
Cc1ccc(S(=O)(=O)NC2CC(C)(C)NC(C)(C)C2)cc1C	-3	-6	7	2	-4	3	x	x	x	x	x
Cc1ccc(NC(=O)c2ccc3c(c2)OCO3)cc1Cl	1	69*	40	0	63*	12	14	50*	88*	49	10
CCOc1ccc(-c2nc3ccccc3c(=O)o2)cc1	12	7	22	1	73*	-184	28	36	46	34	38
Cc1ccc(COc2ccc3c(c2)OCO3)cc1	0	91*	75*	1	86*	7	48	85*	98*	70*	31
Cc1ccc(COc2ccc(/C=N/O)cc2)cc1	2	70*	45	1	57*	2	71*	70*	86*	48	47
CCCCOc1ccc(C(=O)Nc2ccncc2)cc1	10	57*	43	-1	38	13	45	40	77*	52*	22
O=C(Nc1ncc([N+](=O)[O-])s1)c1cccs1	14	97*	96*	-54	99*	20	96*	98*	103*	98*	98*
CCCCc1c(-c2ccccc2OC)ncn1CCc1ccccc1	x	x	x	-1	x	-6	x	x	x	x	x
CC(=O)Oc1c(C)cc(Cl)cc1C(=O)Nc1ccc([N+](=O)[O-])cc1Cl	8	84*	24	0	98*	18	9	8	10	24	14
COC(=O)c1[nH]c2ccc(C)cc2c1NC(=O)Oc1ccccc1	3	82*	51*	2	7	i	1	4	12	8	8
COc1cccc(NC(=O)N2CCc3ccccc3C2)c1	-2	53*	30	0	53*	-7	42	42	80*	70*	56*
Cc1cc(Cc2ccc([N+](=O)[O-])cc2)c(C)cn1	1	3	12	1	7	2	x	x	x	x	x
CCOc1ccc(C(=O)Nc2ccccc2C(=O)O)cc1	2	61*	31	2	16	8	77*	72*	94*	85*	78*
COc1ccccc1CN(C)C(=O)COC(=O)c1c(C)noc1C	x	9	-1	0	6	23	x	x	x	x	x
SMILES	Platelet DG rel	SENP6 inh	SENP8 block-1	SENP1 inh	SENP7 block	SENP8 block-2	SENP8 conf	SENP6 conf	SENP7 conf	Casp3 select	Luc interf
O=C(CNc1cccc2ccccc12)N/N=C/C(Br)=C/c1ccccc1	-3	80*	56*	-14	39	-48	10	14	12	5	5
CC(=NOC(=O)c1ccc(Cl)cc1)c1nccs1	x	x	x	4	x	1	x	x	x	x	x
O=C(c1cc(-c2ccc3c(c2)OCO3)on1)N1CCOCC1	-8	67*	32	1	57*	-3	58*	52*	84*	82*	54*
O=C(Nc1ccc2c(c1)OCCO2)c1cc(F)c(F)cc1Cl	8	-3	-20	1	12	23	x	x	x	x	x
O=C(NN/C(=N/S(=O)(=O)c1ccc(Cl)cc1)c1ccccc1)c1ccc(O)cc1	39	96*	95*	0	97*	-60	73*	63*	89*	87*	88*
Cn1c(=O)[nH]c(=O)c2c1nc(N1CCCC1)n2CCO	4	13	0	0	0	8	x	x	x	x	x
O=C(NCC1CCCO1)c1ccc2c(=O)n(CC3CCCO3)c(=S)[nH]c2c1 (stereo not drawn)	3	-4	6	0	3	15	x	x	x	x	x
CC(C)CN(C(=O)CSc1nc2ccccc2o1)c1c(N)n(Cc2ccccc2)c(=O)[nH]c1=O	x	-23	-14	-2	2	1	x	x	x	x	x
COc1ccc(CN2CCNC(=O)C2CC(=O)N(C)CCCN2CCOCC2)cc1C (stereo not drawn)	-7	-10	-8	-2	2	-4	x	x	x	x	x
CCCS(=O)(=O)c1nc(S(=O)(=O)c2ccc(C)cc2)c(NCCN2CCOCC2)s1	5	104*	5	-9	6	25	9	2	-6	0	-3
CN1CCN(C(=O)c2cccn(Cc3c(Cl)cccc3Cl)c2=O)CC1	6	-5	-1	1	-3	9	x	x	x	x	x
Cc1ccc(C(=O)Nc2ccc([N+](=O)[O-])cn2)o1	11	53*	12	-2	19	17	35	29	72*	77*	24
Cc1cccc(NC(=O)c2cc3ccccc3o2)c1	2	94*	87*	1	94*	10	8	94*	101*	91*	92*

Assay outcomes from PubChem BioAssay.
